# Assay results reported in PubChem BioAssay AID1480 (NMMLSC, 2009).
# This is one part of the list. Unmarked numbers belong to inactive results.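 Rule for the calls: active = fluorescence in ABCG2-expressing cells above the plate's control-well mean plus 3 SD (cut at about 15 in these data); inactive = the rest.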
# Assay: compound autofluorescence in ABCG2-expressing IgMXP3 cells, confirmation, artefact control for ABC transporter inhibitor project, cell-based, 488/530 nm, flow cytometry (AID 1480)
# Details: compound autofluorescence 488/530 nm, at 6.6 µM, stronger effect = higher value
# In short: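 Material: ABCG2-expressing drug-resistant IgMXP3 cells | Input: 3 million cells/mL final | Medium: JC-1 kit assay buffer | Probe or stimulus: no JC-1 substrate | Times: Cell–compound exposure 10 min, 25 °C, end-over-end rotation | Measured by: High-throughput flow cytometry, green FL1 channel fluorescence | Evaluation: Compound-well median cell fluorescence minus DMSO-well median fluorescence | Benchmarks: DMSO-only wells as cell background reference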
smiles,measurement,value
COC(=O)COc1cc(C)cc2oc(=O)c3c(c12)CCCC3,fluorescence,1.36
